How the values were obtained:
[1] = biological target: T1, Estrogen receptor (Homo sapiens) (UniProt P03372); test: Inhibition of ER-alpha (unknown origin) transcriptional activity expressed in ER-negative human SKBR3 cells coexpressing ERE assessed as change in reporter gene activity after 40 hrs relative to control; format: cell-based; set-up: concentration or dose not given beside the values; conditions: SK-BR-3
T1 sequence (whole entry): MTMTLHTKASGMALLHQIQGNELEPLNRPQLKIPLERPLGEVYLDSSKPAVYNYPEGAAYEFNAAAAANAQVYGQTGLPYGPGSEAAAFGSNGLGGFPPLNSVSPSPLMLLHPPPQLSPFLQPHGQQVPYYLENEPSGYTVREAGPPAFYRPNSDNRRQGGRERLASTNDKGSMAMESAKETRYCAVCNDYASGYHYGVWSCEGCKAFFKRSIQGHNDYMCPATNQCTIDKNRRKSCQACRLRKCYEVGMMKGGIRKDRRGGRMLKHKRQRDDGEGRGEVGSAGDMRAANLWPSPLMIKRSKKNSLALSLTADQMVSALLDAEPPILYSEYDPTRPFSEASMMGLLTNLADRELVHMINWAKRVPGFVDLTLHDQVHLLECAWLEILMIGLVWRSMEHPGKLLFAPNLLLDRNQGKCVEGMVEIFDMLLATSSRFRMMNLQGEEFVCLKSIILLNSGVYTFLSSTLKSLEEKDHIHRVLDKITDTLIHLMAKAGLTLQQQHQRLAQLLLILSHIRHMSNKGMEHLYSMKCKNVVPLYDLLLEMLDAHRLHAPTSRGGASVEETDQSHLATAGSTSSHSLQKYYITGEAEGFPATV
Method in brief: (§1)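 ER-negative SKBR3 cells cotransfected with 3xERE-TATA-luciferase, RST7-ERα and pCMV-β-gal for normalization. […] Scored as >50% decrease or increase at <20, 20–50 or >50 μM, or <20% change. 4-hydroxytamoxifen as antagonist control. Cell death above 50 μM flagged.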

[2] = biological target: T1, Estrogen receptor (Homo sapiens); test: Inhibition of ER-alpha (unknown origin) transcriptional activity expressed in ER-negative human SKBR3 cells coexpressing ERE assessed as change in reporter gene activity after 40 hrs in presence of estradiol relative to control; format: cell-based; set-up: concentration or dose not given beside the values; conditions: SK-BR-3; method in brief: as §1
[3] = biological target: T1, Estrogen receptor (Homo sapiens); test: Competitive inhibition of ER-alpha (unknown origin)-GRIP1 interaction expressed in human HepG2 cells assessed as change in reporter gene activity after 40 hrs relative to control; format: cell-based; set-up: concentration or dose not given beside the values
Method in brief: (§2)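 HepG2 cells transfected with VP16-ERα, Gal4-DBD-fused GRIP1 LxxLL2 peptide and 5xGal4Luc3 reporter. […] Scored as >50% decrease or increase at <20, 20–50 or >50 μM, or <20% change. 4-hydroxytamoxifen as antagonist control. Cell death and precipitation flagged.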

[4] = biological target: T1, Estrogen receptor (Homo sapiens); test: Competitive inhibition of ER-alpha (unknown origin)-GRIP1 interaction expressed in human HepG2 cells assessed as decrease in reporter gene activity at >50 uM after 40 hrs in presence of estradiol relative to control; format: cell-based; set-up: scale not given: the % may be the effect or the level left; method in brief: as §2
[5] = biological target: T1, Estrogen receptor (Homo sapiens); test: Inhibition of ER-alpha (unknown origin) transcriptional activity expressed in ER-negative human SKBR3 cells coexpressing ERE assessed as decrease in reporter gene activity at <20 uM after 40 hrs relative to control; format: cell-based; set-up: scale not given: the % may be the effect or the level left; conditions: SK-BR-3; method in brief: as §1
[6] = biological target: T1, Estrogen receptor (Homo sapiens); test: Inhibition of ER-alpha (unknown origin) transcriptional activity expressed in ER-negative human SKBR3 cells coexpressing ERE assessed as decrease in reporter gene activity at <20 uM after 40 hrs in presence of estradiol relative to control; format: cell-based; set-up: scale not given: the % may be the effect or the level left; conditions: SK-BR-3; method in brief: as §1
[7] = biological target: T1, Estrogen receptor (Homo sapiens); test: Competitive inhibition of ER-alpha (unknown origin)-GRIP1 interaction expressed in human HepG2 cells assessed as decrease in reporter gene activity at <20 uM after 40 hrs relative to control; format: cell-based; set-up: scale not given: the % may be the effect or the level left; method in brief: as §2
HepG2 [8] = test: Cytotoxicity against human HepG2 cells expressing ER-alpha coexpressing GRIP1 assessed as cell death at >50 uM; format: cell-based; method in brief: as §2
[9] = biological target: T1, Estrogen receptor (Homo sapiens); test: Competitive inhibition of ER-alpha (unknown origin)-GRIP1 interaction expressed in human HepG2 cells assessed as decrease in reporter gene activity at <20 uM after 40 hrs in presence of estradiol relative to control; format: cell-based; set-up: scale not given: the % may be the effect or the level left; method in brief: as §2
HepG2 [10] = test: Cytotoxicity against human HepG2 cells expressing ER-alpha coexpressing GRIP1 assessed as cell death at >50 uM in presence of estradiol; format: cell-based; method in brief: as §2
Estrogen receptor = biological target: T2, Estrogen receptor (Homo sapiens, UniProt P03372); test: Competitive inhibition of ER-alpha (unknown origin) ligand binding pocket expressed in ER-negative human SKBR3 cells coexpressing ERE using estradiol as substrate; format: cell-based, SK-BR-3
T2 sequence (P03372 whole entry): T1 sequence (whole entry)
Method in brief: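 SKBR3 (ER-negative breast cancer) cells were transfected with RST7–ERα, a 3xERE-TATA-luciferase reporter and a pCMV-β-gal normalization control. […] Cells were incubated 40 h, then luciferase reporter activity was read.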

[11] = biological target: T1, Estrogen receptor (Homo sapiens); test: Inhibition of ER-alpha (unknown origin) transcriptional activity expressed in ER-negative human SKBR3 cells coexpressing ERE assessed as increase in reporter gene activity at 20 to 50 uM after 40 hrs relative to control; format: cell-based; set-up: scale not given: the % may be the effect or the level left; conditions: SK-BR-3; method in brief: as §1
[12] = biological target: T1, Estrogen receptor (Homo sapiens); test: Competitive inhibition of ER-alpha (unknown origin)-GRIP1 interaction expressed in human HepG2 cells assessed as increase in reporter gene activity at >50 uM after 40 hrs relative to control; format: cell-based; set-up: scale not given: the % may be the effect or the level left; method in brief: as §2
[13] = biological target: T1, Estrogen receptor (Homo sapiens); test: Competitive inhibition of ER-alpha (unknown origin)-GRIP1 interaction expressed in human HepG2 cells assessed as change in reporter gene activity after 40 hrs in presence of estradiol relative to control; format: cell-based; set-up: concentration or dose not given beside the values; method in brief: as §2
[14] = biological target: T1, Estrogen receptor (Homo sapiens); test: Competitive inhibition of ER-alpha (unknown origin)-GRIP1 interaction expressed in human HepG2 cells assessed as decrease in reporter gene activity at 20 to 50 uM after 40 hrs relative to control; format: cell-based; set-up: scale not given: the % may be the effect or the level left; method in brief: as §2
[15] = biological target: T1, Estrogen receptor (Homo sapiens); test: Competitive inhibition of ER-alpha (unknown origin)-GRIP1 interaction expressed in human HepG2 cells assessed as decrease in reporter gene activity at 20 to 50 uM after 40 hrs in presence of estradiol relative to control; format: cell-based; set-up: scale not given: the % may be the effect or the level left; method in brief: as §2
[16] = biological target: T1, Estrogen receptor (Homo sapiens); test: Competitive inhibition of ER-alpha (unknown origin)-GRIP1 interaction expressed in human HepG2 cells assessed as increase in reporter gene activity at <20 uM after 40 hrs relative to control; format: cell-based; set-up: scale not given: the % may be the effect or the level left; method in brief: as §2
[17] = biological target: T1, Estrogen receptor (Homo sapiens); test: Competitive inhibition of ER-alpha (unknown origin)-GRIP1 interaction expressed in human HepG2 cells assessed as increase in reporter gene activity at <20 uM after 40 hrs in presence of estradiol relative to control; format: cell-based; set-up: scale not given: the % may be the effect or the level left; method in brief: as §2
[18] = biological target: T1, Estrogen receptor (Homo sapiens); test: Inhibition of ER-alpha (unknown origin) transcriptional activity expressed in ER-negative human SKBR3 cells coexpressing ERE assessed as increase in reporter gene activity at <20 uM after 40 hrs relative to control; format: cell-based; set-up: scale not given: the % may be the effect or the level left; conditions: SK-BR-3; method in brief: as §1
[19] = biological target: T1, Estrogen receptor (Homo sapiens); test: Inhibition of ER-alpha (unknown origin) transcriptional activity expressed in ER-negative human SKBR3 cells coexpressing ERE assessed as increase in reporter gene activity at >50 uM after 40 hrs relative to control; format: cell-based; set-up: scale not given: the % may be the effect or the level left; conditions: SK-BR-3; method in brief: as §1
[20] = Cytotoxicity against ER-negative human SKBR3 cells expressing ER-alpha coexpressing ERE assessed as cell death at >50 uM; format: cell-based; conditions: sk-br-3; method in brief: as §1
[21] = Cytotoxicity against ER-negative human SKBR3 cells expressing ER-alpha coexpressing ERE assessed as cell death at >50 uM in presence of estradiol; format: cell-based; conditions: sk-br-3; method in brief: as §1

Row | Compound | Activity [2] [%] | Activity [3] [%] | Activity [13] [%] | Activity [19] [%] | Activity (HepG2 [8]) | Activity (HepG2 [10]) | further results
1 | CCOC(=O)COc1ccc(-c2ccc(OCCN(C)C)cc2)cc1Cc1ccc2ccccc2c1 | – | – | – | – | Toxic | Toxic | Activity [5]: > 50%; Activity [6]: > 50%; Activity [7]: > 50%; Activity [9]: > 50%; IC50 (Estrogen receptor): 3.2 µM
2 | CCOC(=O)COc1ccc(-c2ccc(O)c(Cc3ccc4ccccc4c3)c2)cc1 | < 20 | – | < 20 | – | Toxic | Toxic | Activity [11]: > 50%; Activity [12]: > 50%
3 | CCOC(=O)COc1ccc(-c2ccc(OCCN(C)C)c(Cc3ccc(-c4ccccc4)cc3)c2)cc1 | – | – | – | – | Toxic | Toxic | Activity [5]: > 50%; Activity [6]: > 50%; Activity [7]: > 50%; Activity [9]: > 50%; IC50 (Estrogen receptor): 3.1 µM
4 | CCOC(=O)COc1ccc(-c2ccc(O)c(CC3CCCCC3)c2)cc1 | < 20 | < 20 | – | – | – | – | Activity [20]: Toxic; Activity [21]: Toxic; Activity [4]: > 50%; Activity [18]: > 50%
5 | CCOC(=O)COc1ccc(-c2ccc(OCCN(C)C)c(CC3CCCCC3)c2)cc1CC1CCCCC1 | < 20 | < 20 | – | > 50 | – | – | Activity [20]: Toxic; Activity [21]: Toxic; Activity [4]: > 50%
6 | CCOC(=O)COc1ccc(-c2ccc(OCCN(C)C)c(Cc3ccc4ccccc4c3)c2)cc1Cc1ccc2ccccc2c1 | < 20 | – | < 20 | > 50 | Toxic | Toxic | Activity [20]: Toxic; Activity [21]: Toxic; Activity [12]: > 50%
7 | CCCCCCCc1cc(-c2ccc(OCC(=O)OCC)cc2)ccc1O | < 20 | – | < 20 | > 50 | Toxic | Toxic | Activity [12]: > 50%
8 | CCOC(=O)COc1ccc(-c2ccc(O)c(CC3CCCCC3)c2)cc1CC1CCCCC1 | < 20 | < 20 | < 20 | – | Toxic | Toxic | Activity [1]: < 20%
9 | CCCCCCCc1cc(-c2ccc(OCC(=O)OCC)cc2)ccc1OCCN(C)C | < 20 | – | < 20 | > 50 | – | – | Activity [12]: > 50%
10 | CCOC(=O)COc1ccc(-c2ccc(O)c(Cc3ccc(-c4ccccc4)cc3)c2)cc1Cc1ccc(-c2ccccc2)cc1 | < 20 | < 20 | < 20 | – | – | – | Activity [18]: > 50%

The next lines start with results.

Row | Activity [2] [%] | Activity [3] [%] | Activity [13] [%] | Activity [19] [%] | Compound | Activity (HepG2 [8]) | Activity (HepG2 [10]) | further results
11 | < 20 | < 20 | – | – | CCOC(=O)COc1ccc(-c2ccc(O)cc2)cc1Cc1ccc2ccccc2c1 | – | – | Activity [1]: < 20%; Activity [4]: > 50%
12 | < 20 | – | – | – | CCOC(=O)COc1ccc(-c2ccc(O)c(Cc3ccc(-c4ccccc4)cc3)c2)cc1 | – | – | Activity [1]: < 20%; Activity [14]: > 50%; Activity [15]: > 50%
13 | < 20 | – | – | – | CCOC(=O)COc1ccc(-c2ccc(OCCN(C)C)c(Cc3ccc4ccccc4c3)c2)cc1 | – | – | Activity [16]: > 50%; Activity [17]: > 50%; Activity [18]: > 50%
14 | < 20 | – | < 20 | > 50 | CCOC(=O)COc1ccc(-c2ccc(O)cc2)cc1Cc1ccc(-c2ccccc2)cc1 | Toxic | Toxic | Activity [12]: > 50%
15 | < 20 | < 20 | < 20 | – | CCCCCCCc1cc(-c2ccc(O)cc2)ccc1OCC(=O)OCC | – | – | Activity [1]: < 20%
16 | < 20 | < 20 | < 20 | – | CCCCCCCc1cc(-c2ccc(OCC(=O)OCC)c(CCCCCCC)c2)ccc1O | – | – | Activity [1]: < 20%
17 | < 20 | – | < 20 | > 50 | CCCCCCCc1cc(-c2ccc(OCC(=O)OCC)c(CCCCCCC)c2)ccc1OCCN(C)C | – | – | Activity [12]: > 50%
18 | < 20 | < 20 | < 20 | – | CCOC(=O)COc1ccc(-c2ccc(O)cc2)cc1CC1CCCCC1 | – | – | Activity [18]: > 50%
19 | < 20 | < 20 | < 20 | > 50 | CCOC(=O)COc1ccc(-c2ccc(O)c(Cc3ccc4ccccc4c3)c2)cc1Cc1ccc2ccccc2c1 | – | – | –
20 | < 20 | < 20 | < 20 | – | CCOC(=O)COc1ccc(-c2ccc(OCCN(C)C)c(Cc3ccc(-c4ccccc4)cc3)c2)cc1Cc1ccc(-c2ccccc2)cc1 | – | – | Activity [11]: > 50%
21 | < 20 | < 20 | – | – | CCCCCCCc1cc(-c2ccc(OCCN(C)C)cc2)ccc1OCC(=O)OCC | – | – | Activity [1]: < 20%; Activity [4]: > 50%
